Most compounds without a hit are left out; they make up all but 3.7% or so of the library.
hERG rescue: hERG rescue from dofetilide block, primary screen, cell-based, CHO-hERG, FluxOR thallium flux, dofetilide IC70. Voltage-gated inwardly rectifying potassium channel KCNH2 (Homo sapiens), Q12809. dofetilide IC70 present. activation (rescue from dofetilide block), less the hit threshold, % at 10 µM. 310,000 compounds, 0.51% hits. AID 1511, 2009;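 active = activation above the mean of controls blocked by dofetilide plus 5 SD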;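 also: thallium influx through hERG after potassium depolarization seen as dye fluorescence rise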
KCNK9 block: KCNK9 potassium channel inhibitors, primary screen, HEK293 cells, thallium flux; Potassium channel subfamily K member 9 (Homo sapiens), Q9NPC2; 310,000 compounds, 1.2% hits; AID 488922, 2010; FluxOR thallium flux fluorescence; stronger effect = lower value; B-score at 10 µM;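 active = ratio B-score over 3 SD below the library mean, with starting fluorescence within 5 SD of its mean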;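 also: negative B-score means less thallium flux so channel inhibition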
KCNK3 block: human KCNK3 channel inhibitors, primary screen, CHO cells, FluxOR thallium flux, B-score; B-score at 10 µM; FluxOR fluorescence; stronger effect = lower value; 340,000 compounds, 0.84% hits; Potassium channel subfamily K member 3 (Homo sapiens), O14649; AID 602410, 2012;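 active = B-score under library mean minus 4 SD, starting fluorescence ratio at most library mean plus 5 SD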;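 also: more negative B-score means stronger inhibition of thallium flux through KCNK3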
Kir21 block: inhibitors of mouse Kir2.1 inward-rectifier potassium channel | Inward rectifier potassium channel 2 (Mus musculus), P35561 | HEK293-Kir2.1, FluxOR thallium flux fluorescence; stronger effect = lower value | B-score at 10 µM | 310,000 compounds, 0.85% hits | AID 1672, 2009;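 active = fluorescence ratio B-score at or below minus 3 SD of library scores, with starting-brightness B-score within 2 SD, cut at about -4.2 in these data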;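 also: channel flux triggered by added potassium and thallium sulfate stimulus; B-score of peak minus minimum fluorescence over baseline after thallium stimulus; more negative B-score means stronger Kir2.1 block with less thallium influx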
KCNQ1 act: potentiators or activators of KCNQ1 channel, primary screen, cell-based, thallium flux, high-throughput; Potassium voltage-gated channel subfamily KQT member 1 (Homo sapiens), P51787; CHO-K1 KCNQ1, thallium flux FluxOR fluorescence; stronger effect = higher value; B-score at 10 µM; 310,000 compounds, 0.35% hits; AID 2648, 2010;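 active = fluorescence ratio B-score, a plate-corrected score, at least three library SD, with initial intensity B-score within 5 SD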
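Assay system: CHO-K1 cells stably expressing KCNQ1. Medium: assay buffer for compound exposure, DMSO matched across wells. Timing: 37 °C overnight plating, 90-min dark dye load, 20-min compound pretreatment. Signal: kinetic FluxOR fluorescence, 10 s baseline plus 110 s post-stimulus.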
KCNQ1 block: inhibitors of human KCNQ1 channel, primary screen, cell-based, thallium flux, high-throughput. Potassium voltage-gated channel subfamily KQT member 1 (Homo sapiens), P51787. CHO-K1 KCNQ1, FluxOR thallium flux fluorescence; stronger effect = higher value. B-score at 10 µM. 310,000 compounds, 1.3% hits. AID 2642, 2010;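 active = compounds whose thallium flux B-score, printed positive for inhibition, exceeds three library SD while starting fluorescence stays within three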;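 also: channel opened by potassium depolarization with thallium stimulus after 20 min compound exposure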
Numbers stand for hits; - = inactive; . = not tested or not shown.

SMILES | hERG rescue | KCNK9 block | KCNK3 block | Kir21 block | KCNQ1 act | KCNQ1 block
CN(C)c1nc(C#N)nc(N(C)C)n1 | 10 | - | - | - | - | -
Cc1cc(OCC(=O)Nc2cc(C(C)(C)C)on2)ccc1[N+](=O)[O-] | - | - | - | - | - | -
COc1ccccc1-c1cn[nH]c1-c1ccc(OCc2ccc(F)cc2)cc1O | - | - | - | - | - | 6
Cc1c(-c2ccccc2)sc2nc[nH]c(=S)c12 | 30 | - | - | - | 91 | -
CC(OC(=O)c1ccccc1Br)C(=O)Nc1nc(-c2cccc([N+](=O)[O-])c2)cs1 (stereo unspecified) | - | - | - | - | - | -
CCn1c(C(=O)O)c(CC(=O)Nc2ccccc2OC)c2ccccc21 | - | - | - | - | - | -
O=c1c2ccccc2n(CC(O)CN2CCCCC2)c2ccccc12 (stereo unspecified) | - | -8.1 | - | - | - | -
CCC1(C)Cc2c(sc3nc(SC)[nH]c(=S)c23)CO1 (stereo unspecified) | 49.4 | - | . | - | 74 | -
O=C(Cc1ccc(Br)cc1)Nc1ccccc1Sc1ccccc1 | - | - | - | - | - | -
COc1ccc2cc(S(=O)(=O)NC3CC(C)(C)NC(C)(C)C3)ccc2c1 | - | - | - | - | - | -
CN(Cc1ccccc1N1CCCC1)C(=O)c1cc2ccccc2o1 | . | . | -11 | . | . | .
O=C(Nc1nccs1)c1ccc[nH]c1=O | - | - | - | - | - | -
Cc1c(N=C2N=C(NC(=O)NC(C)(C)C)c3ccccc32)c(=O)n(-c2ccccc2)n1C | - | - | - | - | - | -
Cc1sc(NC(=O)c2ccco2)c(C(c2cccnc2)N2CCN(c3ccc(F)cc3)CC2)c1C (stereo unspecified) | - | -6.6 | -12 | - | - | 8
COc1cccc(OCC(=O)O/N=C(\N)c2ccncc2)c1 | - | - | - | - | - | -
CCOc1cc(/C=C2\COc3ccccc3C2=O)ccc1OCC(=O)N(C)C | - | - | - | -4.3 | - | -
CC(C)n1c(O)c(N=NC(=O)C2COc3ccccc3O2)c2ccccc21 (stereo unspecified) | 23 | - | - | - | - | -
CN(Cc1ccccc1)C(=O)COC(=O)c1ccccc1NS(=O)(=O)c1cccc(N)c1 | - | - | - | - | - | -
O=[N+]([O-])c1cccc(/C=C/C=N/Nc2nc(N3CCCCC3)nc(N3CCCCC3)n2)c1 | - | - | - | - | - | 6
Cc1nn(Cc2ccccc2)c(C)c1CNC(=O)[C@H](C)N=C1NS(=O)(=O)c2ccccc21 | . | . | - | . | . | .
Cc1cccc(-n2cc(-c3ccccc3)c3c(=O)[nH]cnc32)c1 | - | -7.16 | - | - | - | -
CCCCCCOC(=O)C(C#N)c1nc2ccccc2nc1N1CCN(CC)CC1 (stereo unspecified) | - | - | - | - | - | 7
Cc1ccc2nc(/C(C#N)=C\c3ccc(N4CCOCC4)o3)[nH]c2c1 | - | - | - | - | - | 6
Cc1ccc(NC(=O)c2cc3cc(OC(F)(F)F)ccc3[nH]2)cc1 | - | - | . | - | - | 6
Cc1ccc(/C=C/c2ccc(N(C)C)cc2)[n+](C)c1 | - | - | - | - | - | 9
SMILES | hERG rescue | KCNK9 block | KCNK3 block | Kir21 block | KCNQ1 act | KCNQ1 block
CCOC(=O)c1cc(C(=O)NN)c(C)nc1C | - | - | - | - | - | -
S=C(NCCNCc1ccccc1)NC1CCCCC1 | - | -7.1 | . | - | - | -
COc1cc(C(=O)c2nccc3cc(OC)c(OC)cc23)c([N+](=O)[O-])cc1OC | 5.9 | - | - | - | - | -
O=C(Nc1ccccc1Sc1ccccc1)C1CCCO1 (stereo unspecified) | - | - | - | -4.8 | - | -
CCN(Cc1ccccc1)S(=O)(=O)c1ccc(C(=O)N(CCCN(C)C)c2nc3c(C)c(C)ccc3s2)cc1 | - | - | - | -4.47 | - | 8
CC(C)OC(=O)c1c2nc3ccccc3nc2n2c1[nH]c(=O)c1ccccc12 | 42.6 | - | . | - | 81 | -
O=C(C1CC(=O)N(c2ccc(F)cc2)C1)N1CCC(c2nc3ccccc3[nH]2)CC1 (stereo unspecified) | - | - | - | - | - | -
Cc1ccnc(NC(=O)CNC(=O)c2ccc3c(c2)OCO3)c1 | - | - | - | - | 15 | -
O=C(Nc1cccnc1)c1ccc(COc2ccccc2Br)o1 | 22 | - | - | - | - | -
COc1ccccc1C(C)NS(=O)(=O)c1cccs1 (stereo unspecified) | - | - | . | -4.5 | - | -
CC[n+]1c(/C=C2\C=C(C)CC(C)C2)sc2ccccc21 (stereo unspecified) | - | - | - | - | - | 6
Cc1ccc(C(C)C)c(OCCN(C)C)c1 | 6.6 | - | - | - | - | -
CCOc1ncccc1C(=O)Nc1cc(S(=O)(=O)N2CCCCC2)ccc1Cl | . | . | - | . | . | .
CCOc1cc(N2CCOCC2)c(OCC)cc1NC(=O)CCC1CCCC1 | 6.9 | - | - | - | - | -
O=[N+]([O-])/C=C/c1c(OCc2ccccc2)ccc2ccccc12 | - | -11 | - | -7.9 | - | -
Cc1c(Cl)c(=O)n2c(=O)c(Cl)c(C)n12 | - | - | - | - | - | -
O=C(Oc1ccc2ccc(=O)oc2c1)c1ccccc1 | - | - | - | - | - | -
CC(C)c1nnc(NC(=O)C2CCN(C(=O)Nc3ccccc3)CC2)s1 | - | - | - | - | - | -
COc1ccc(NC(=S)NCc2ccc(S(N)(=O)=O)cc2)c(OC)c1 | - | - | - | - | - | -
CCCn1c(COc2ccccc2OC)nc2ccccc21 | - | - | - | -4.3 | - | -
COc1cscc1C(=O)O | - | - | - | - | - | -
CCOC(=O)c1sc(NC(=O)c2c(C)nn(Cc3ccccc3)c2C)cc1C | . | . | -11 | . | . | .
COc1ccc(Cc2c(N)nc(C)nc2N)cc1 | - | - | - | - | - | -
CCCCNC(=O)COC(=O)C1CCN(S(=O)(=O)c2ccc3c(c2)OCCO3)CC1 | . | . | - | . | . | .
CCC1=C(OC(=O)N(CC)CC)N2C(=O)OC(=NCC3CC3)[C@]2(Cc2ccccc2)[C@H]2C1=CC[C@H]1C(=O)N(CC(=O)OC)C(=O)[C@H]12 | - | -6.77 | . | - | - | -
CSc1ccc(-c2cccc([N+](=O)[O-])c2)nn1 | - | - | - | - | - | -
